In general, IC50 refers to the concentration at which inhibition is half-maximal. Low readings indicate greater potency in that assay, high ones weaker potency in that assay. What is called inhibition is the relative decrease from the control value, in per cent.

Experiment [1] addresses Protease (Human immunodeficiency virus 1, UniProt Q9YQ12). In words: Inhibition of HIV1 protease. A digest of the protocol:
(§1)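 HIV-1 protease inhibition was measured with a commercial HIV protease assay kit, which supplied both the enzyme and the reagents. Acetyl pepstatin from the same kit served as the positive control. The assay was run and percent inhibition calculated by a previously published procedure. Fractions were tested at 100 µg/mL.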

The target of experiment [2] is Protease (Human immunodeficiency virus 1) (UniProt Q9YQ12). In words: Inhibition of HIV1 protease at 100 ug/ml. The gist of the method:
as §1

Protease (Human immunodeficiency virus 1), sequence (Q9YQ12 as listed by the source): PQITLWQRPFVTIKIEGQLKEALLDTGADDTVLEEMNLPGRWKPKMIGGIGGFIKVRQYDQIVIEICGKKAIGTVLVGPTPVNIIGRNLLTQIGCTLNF
Protease, sequence (Q9YQ12 whole entry): as the sequence (Q9YQ12 as listed by the source) above

For the compound `CC(C)=CCC[C@H](C(=O)O)[C@@H]1CC[C@]2(C)C3=CC[C@@H]4[C@](C)(CC[C@@H](O)[C@]4(C)CO)[C@H]3CC[C@@]12C`, the IC50 in experiment [1] was above 212 µM. Moreover, the inhibition in experiment [2] was 26%.

Compound `Oc1cc(O)c2c(c1)O[C@@]1(c3cc(O)c(O)c(O)c3)Oc3cc(O)c4c(c3[C@@H]2[C@H]1O)O[C@H](c1ccc(O)c(O)c1)[C@H](O)C4` had a concentration for half-maximal inhibition (IC50) in experiment [1] of 118 µM. Moreover, in experiment [2], the inhibition was 89%.

Compound `C=C(CC[C@@H](C)[C@H]1CC[C@@]2(C)[C@@H]3CC[C@H]4C(C)(C)[C@@H](O)CC[C@@]45C[C@@]35CC[C@]12C)C(C)C` gave an IC50 in experiment [1] above 227 µM. In addition, the inhibition in experiment [2] turned out to be 19%.

Turning to `CC(C)=CCC[C@H](C(=O)O)[C@@H]1CC[C@]2(C)C3=CC[C@H]4C(C)(C)C(=O)CC[C@]4(C)[C@H]3CC[C@@]12C`, 44 µM corresponded to half-maximal inhibition in experiment [1] (IC50). Moreover, the inhibition in experiment [2] worked out at 90%.

Turning to `CC(C)=CCC[C@H](C(=O)O)[C@@H]1CC[C@]2(C)C3=CC[C@@H]4[C@](C)(CC[C@H](O)[C@]4(C)CO)[C@H]3CC[C@@]12C`, the IC50 in experiment [1] was 212 µM. Further, the inhibition in experiment [2] was determined as 53%.

In the case of `CC(C)=CCC[C@H](C(=O)O)[C@@H]1CC[C@]2(C)C3=CC[C@@H]4[C@](C)(CCC(=O)[C@]4(C)CO)[C@H]3CC[C@@]12C` [XANTHOCERASIC ACID], the half-inhibitory concentration (IC50) in experiment [1] was above 212 µM. For the same compound, in experiment [2], the inhibition turned out to be 14%.

In turn, `CC1(C)CC[C@]2(C(=O)O)CC[C@]3(C)C(=CC[C@@H]4[C@@]5(C)CC[C@H](O)C(C)(C)[C@@H]5CC[C@]43C)[C@@H]2C1` [OLEANOLIC_ACID] showed a half-inhibitory concentration (IC50) in experiment [1] of 21.9 µM. Besides, the inhibition in experiment [2] is 96%.

For `CC(C)=CCC[C@H](C(=O)O)[C@@H]1CC[C@]2(C)C3=CC[C@H]4C(C)(C)[C@@H](O)CC[C@]4(C)[C@H]3CC[C@@]12C`, half-maximal inhibition in experiment [1] (IC50) was put at 219 µM. Further, in experiment [2], the inhibition is 50%.

In experiment [1], `CC(=O)N[C@H](C(=O)N[C@H](C(=O)N[C@@H](CC(C)C)[C@@H](O)CC(=O)N[C@@H](C)C(=O)N[C@@H](CC(C)C)[C@@H](O)CC(=O)O)C(C)C)C(C)C` [ACETYLPEPSTATIN] showed an IC50 of 0.233 µM. In addition, the inhibition in experiment [2] stood at 100%.

As to `CC(=O)OC[C@@]1(C)C(=O)CC[C@@]2(C)[C@H]1CC=C1[C@@H]2CC[C@@]2(C)[C@H]([C@H](CCC=C(C)C)C(=O)O)CC[C@]12C`, the IC50 in experiment [1] is above 195 µM. The inhibition in experiment [2] is 26%.

In the case of `Oc1cc(O)c2c(c1)O[C@@]1(c3ccc(O)c(O)c3)Oc3cc(O)c4c(c3[C@@H]2[C@H]1O)O[C@H](c1ccc(O)c(O)c1)[C@H](O)C4` [PROANTHOCYANIDIN A2], in experiment [1], the IC50 is above 173 µM. Further, the inhibition in experiment [2] was -2%.

Source of the values: ChEMBL document CHEMBL1155677, “Inhibitory effects on HIV-1 protease of constituents from the wood of Xanthoceras sorbifolia” (J Nat Prod, 2000).
